Assays:
[1] = molecular target: Serine/threonine-protein kinase N2 (Homo sapiens) (UniProt Q16513); assay: Competitive binding affinity to PKN2 (unknown origin) at 10 uM in presence of ATP relative to control
How it was run: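 In vitro ATP-site competition binding assay across a diverse panel of 128 kinases, with compound tested at a single concentration. Kinase selectivity scores (S15) were calculated from the panel profiles.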

[2] = molecular target: Mitogen-activated protein kinase kinase kinase kinase 1 (Homo sapiens) (UniProt Q92918); assay: Competitive binding affinity to MAP4K1 (unknown origin) at 10 uM in presence of ATP relative to control
Chain of Mitogen-activated protein kinase kinase kinase kinase 1 (Homo sapiens) (Q92918 whole entry, looked up): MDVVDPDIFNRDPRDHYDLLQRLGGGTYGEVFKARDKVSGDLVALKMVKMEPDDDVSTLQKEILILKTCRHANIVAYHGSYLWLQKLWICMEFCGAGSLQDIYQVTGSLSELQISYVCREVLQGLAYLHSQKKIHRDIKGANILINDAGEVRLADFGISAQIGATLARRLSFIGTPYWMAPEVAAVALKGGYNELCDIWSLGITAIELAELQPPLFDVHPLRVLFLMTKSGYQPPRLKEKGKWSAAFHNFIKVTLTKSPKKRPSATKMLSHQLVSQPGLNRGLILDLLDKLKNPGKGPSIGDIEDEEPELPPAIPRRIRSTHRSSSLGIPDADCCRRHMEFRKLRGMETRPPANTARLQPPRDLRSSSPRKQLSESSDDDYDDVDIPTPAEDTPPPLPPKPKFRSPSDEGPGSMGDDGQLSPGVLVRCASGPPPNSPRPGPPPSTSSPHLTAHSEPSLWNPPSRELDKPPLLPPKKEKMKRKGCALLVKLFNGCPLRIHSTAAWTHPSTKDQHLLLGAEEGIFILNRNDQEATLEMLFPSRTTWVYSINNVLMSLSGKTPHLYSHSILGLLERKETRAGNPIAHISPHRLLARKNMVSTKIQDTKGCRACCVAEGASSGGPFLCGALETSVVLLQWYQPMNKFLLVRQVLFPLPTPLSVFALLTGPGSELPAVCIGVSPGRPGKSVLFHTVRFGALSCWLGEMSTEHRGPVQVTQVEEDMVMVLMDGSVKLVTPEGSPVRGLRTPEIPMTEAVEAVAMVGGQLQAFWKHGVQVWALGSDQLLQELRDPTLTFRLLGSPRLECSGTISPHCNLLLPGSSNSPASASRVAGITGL

[3] = molecular target: T1, Tyrosine-protein kinase receptor TYRO3 (Homo sapiens) (UniProt Q06418); assay: Competitive binding affinity to TYRO3 (unknown origin) at 10 uM in presence of ATP relative to control
T1 sequence (whole entry): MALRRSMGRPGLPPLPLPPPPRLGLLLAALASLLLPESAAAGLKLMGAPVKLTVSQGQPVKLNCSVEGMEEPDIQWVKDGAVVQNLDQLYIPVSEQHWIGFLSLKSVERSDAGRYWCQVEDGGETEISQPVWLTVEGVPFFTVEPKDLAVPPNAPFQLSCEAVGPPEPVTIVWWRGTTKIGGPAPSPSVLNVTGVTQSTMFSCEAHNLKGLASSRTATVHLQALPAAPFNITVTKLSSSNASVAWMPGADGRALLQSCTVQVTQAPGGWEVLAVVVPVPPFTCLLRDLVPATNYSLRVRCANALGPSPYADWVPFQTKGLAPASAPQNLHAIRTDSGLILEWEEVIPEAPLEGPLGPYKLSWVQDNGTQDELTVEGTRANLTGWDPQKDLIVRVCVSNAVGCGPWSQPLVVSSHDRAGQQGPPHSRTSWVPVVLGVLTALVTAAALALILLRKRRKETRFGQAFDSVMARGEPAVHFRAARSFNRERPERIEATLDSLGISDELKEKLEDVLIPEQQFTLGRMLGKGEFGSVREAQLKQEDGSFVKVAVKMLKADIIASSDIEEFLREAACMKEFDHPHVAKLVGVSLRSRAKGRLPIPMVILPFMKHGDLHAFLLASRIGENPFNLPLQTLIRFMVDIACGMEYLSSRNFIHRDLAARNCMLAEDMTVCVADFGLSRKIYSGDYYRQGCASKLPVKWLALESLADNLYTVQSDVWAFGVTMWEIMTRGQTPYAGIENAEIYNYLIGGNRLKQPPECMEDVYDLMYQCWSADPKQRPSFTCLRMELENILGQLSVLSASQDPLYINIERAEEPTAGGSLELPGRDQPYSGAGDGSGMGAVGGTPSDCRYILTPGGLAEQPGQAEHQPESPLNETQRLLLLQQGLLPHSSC

[4] = system: Mast/stem cell growth factor receptor Kit (Homo sapiens), P10721 [V559D,V654A]; assay: Competitive binding affinity to KIT V559D/V654A double mutant (unknown origin) at 10 uM in presence of ATP relative to control
Chain of Mast/stem cell growth factor receptor Kit (Homo sapiens), P10721 [V559D,V654A] (P10721 whole entry V559D/V654A): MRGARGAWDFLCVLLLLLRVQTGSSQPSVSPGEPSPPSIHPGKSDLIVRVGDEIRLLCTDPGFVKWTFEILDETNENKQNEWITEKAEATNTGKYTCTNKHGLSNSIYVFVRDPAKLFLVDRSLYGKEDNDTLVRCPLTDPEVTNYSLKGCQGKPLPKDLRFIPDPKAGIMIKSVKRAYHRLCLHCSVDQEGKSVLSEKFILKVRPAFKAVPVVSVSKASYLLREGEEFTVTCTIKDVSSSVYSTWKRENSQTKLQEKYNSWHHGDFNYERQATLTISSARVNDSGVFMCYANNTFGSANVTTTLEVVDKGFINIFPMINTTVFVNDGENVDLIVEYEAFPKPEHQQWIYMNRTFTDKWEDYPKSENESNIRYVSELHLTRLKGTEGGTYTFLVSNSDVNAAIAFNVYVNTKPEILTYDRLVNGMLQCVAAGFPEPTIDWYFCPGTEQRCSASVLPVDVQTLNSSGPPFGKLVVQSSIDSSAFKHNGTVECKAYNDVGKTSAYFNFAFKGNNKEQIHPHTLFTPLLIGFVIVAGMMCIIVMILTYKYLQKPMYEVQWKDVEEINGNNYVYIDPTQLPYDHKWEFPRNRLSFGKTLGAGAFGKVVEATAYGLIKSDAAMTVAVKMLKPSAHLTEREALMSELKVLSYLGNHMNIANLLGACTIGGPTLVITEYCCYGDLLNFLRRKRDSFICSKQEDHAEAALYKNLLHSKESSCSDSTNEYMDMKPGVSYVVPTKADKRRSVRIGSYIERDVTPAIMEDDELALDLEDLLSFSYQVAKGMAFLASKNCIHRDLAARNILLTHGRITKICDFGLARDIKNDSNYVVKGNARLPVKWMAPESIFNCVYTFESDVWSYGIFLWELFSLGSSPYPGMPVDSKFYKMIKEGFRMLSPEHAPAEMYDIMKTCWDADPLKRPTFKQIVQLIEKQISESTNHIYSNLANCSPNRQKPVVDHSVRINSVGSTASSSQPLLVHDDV
How it was run: (§1)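 In vitro ATP-site competition binding assay, part of profiling against a diverse panel of 128 kinases. Each compound was tested at a single concentration of 10 µM. Kinome selectivity was summarized as S15 selectivity scores.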

[5] = molecular target: T2, Ephrin type-B receptor 2 (Homo sapiens) (UniProt P29323); assay: Competitive binding affinity to EPHB2 (unknown origin) at 10 uM in presence of ATP relative to control; how it was run: as §1
T2 sequence (whole entry): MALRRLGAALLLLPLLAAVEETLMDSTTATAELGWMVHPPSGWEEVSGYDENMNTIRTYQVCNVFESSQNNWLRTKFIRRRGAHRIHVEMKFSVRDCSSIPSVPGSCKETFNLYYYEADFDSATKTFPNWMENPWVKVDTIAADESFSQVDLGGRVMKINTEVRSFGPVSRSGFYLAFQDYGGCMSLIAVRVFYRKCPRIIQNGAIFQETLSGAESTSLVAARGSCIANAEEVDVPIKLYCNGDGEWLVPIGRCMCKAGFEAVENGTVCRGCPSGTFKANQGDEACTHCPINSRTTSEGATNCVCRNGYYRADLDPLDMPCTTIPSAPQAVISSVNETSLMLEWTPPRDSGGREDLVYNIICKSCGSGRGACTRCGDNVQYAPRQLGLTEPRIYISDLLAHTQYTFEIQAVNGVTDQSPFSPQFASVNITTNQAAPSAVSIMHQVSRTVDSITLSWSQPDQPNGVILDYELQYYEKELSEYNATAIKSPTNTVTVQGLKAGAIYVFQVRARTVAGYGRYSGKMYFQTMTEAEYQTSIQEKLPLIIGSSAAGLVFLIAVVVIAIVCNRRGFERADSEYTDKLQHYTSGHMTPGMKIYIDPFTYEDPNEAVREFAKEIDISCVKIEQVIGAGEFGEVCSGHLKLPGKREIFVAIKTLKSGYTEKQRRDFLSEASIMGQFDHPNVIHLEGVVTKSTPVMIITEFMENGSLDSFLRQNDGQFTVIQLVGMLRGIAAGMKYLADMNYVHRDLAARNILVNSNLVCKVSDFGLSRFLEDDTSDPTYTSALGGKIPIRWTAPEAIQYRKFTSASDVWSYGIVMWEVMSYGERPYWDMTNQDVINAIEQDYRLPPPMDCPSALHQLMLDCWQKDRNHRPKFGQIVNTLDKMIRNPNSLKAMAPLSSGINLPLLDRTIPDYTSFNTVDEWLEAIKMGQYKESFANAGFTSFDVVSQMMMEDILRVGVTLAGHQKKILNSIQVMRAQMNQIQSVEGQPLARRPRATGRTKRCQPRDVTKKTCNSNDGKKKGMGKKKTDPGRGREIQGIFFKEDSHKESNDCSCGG

[6] = system: Epidermal growth factor receptor (Homo sapiens), P00533 [L861Q]; assay: Competitive binding affinity to EGFR L861Q mutant (unknown origin) at 10 uM in presence of ATP relative to control; how it was run: as §1
Chain of Epidermal growth factor receptor (Homo sapiens), P00533 [L861Q] (P00533 whole entry L861Q): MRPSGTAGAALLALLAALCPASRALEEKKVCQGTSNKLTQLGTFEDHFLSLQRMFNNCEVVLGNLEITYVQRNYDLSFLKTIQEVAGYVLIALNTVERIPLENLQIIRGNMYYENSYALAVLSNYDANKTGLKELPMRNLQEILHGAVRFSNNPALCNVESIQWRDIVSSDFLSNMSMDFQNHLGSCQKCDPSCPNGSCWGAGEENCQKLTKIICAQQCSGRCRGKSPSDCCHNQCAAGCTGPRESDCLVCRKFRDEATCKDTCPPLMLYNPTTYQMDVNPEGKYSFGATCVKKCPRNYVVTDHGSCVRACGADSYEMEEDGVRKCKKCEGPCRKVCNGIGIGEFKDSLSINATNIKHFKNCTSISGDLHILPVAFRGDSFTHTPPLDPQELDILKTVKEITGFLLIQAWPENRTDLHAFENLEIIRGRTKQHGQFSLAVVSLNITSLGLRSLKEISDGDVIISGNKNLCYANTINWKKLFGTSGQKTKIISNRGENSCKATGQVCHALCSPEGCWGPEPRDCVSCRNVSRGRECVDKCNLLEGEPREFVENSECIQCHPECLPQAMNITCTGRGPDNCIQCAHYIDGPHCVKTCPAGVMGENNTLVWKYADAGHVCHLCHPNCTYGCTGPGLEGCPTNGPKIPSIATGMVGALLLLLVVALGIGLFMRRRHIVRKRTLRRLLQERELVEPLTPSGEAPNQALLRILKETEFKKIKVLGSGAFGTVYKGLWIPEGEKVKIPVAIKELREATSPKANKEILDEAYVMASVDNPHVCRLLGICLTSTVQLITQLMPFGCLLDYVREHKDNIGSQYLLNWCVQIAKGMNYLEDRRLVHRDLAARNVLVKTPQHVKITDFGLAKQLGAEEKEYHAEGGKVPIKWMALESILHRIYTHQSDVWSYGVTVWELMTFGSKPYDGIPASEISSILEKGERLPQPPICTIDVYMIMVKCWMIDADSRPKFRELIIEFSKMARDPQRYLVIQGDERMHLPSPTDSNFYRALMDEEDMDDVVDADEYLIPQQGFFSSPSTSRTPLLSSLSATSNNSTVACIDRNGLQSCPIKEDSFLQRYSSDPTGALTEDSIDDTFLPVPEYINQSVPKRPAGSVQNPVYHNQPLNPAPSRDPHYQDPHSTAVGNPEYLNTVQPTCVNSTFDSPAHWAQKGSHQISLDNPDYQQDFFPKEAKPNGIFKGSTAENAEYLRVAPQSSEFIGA

[7] = molecular target: Serine/threonine-protein kinase SIK2 (Homo sapiens) (UniProt Q9H0K1); assay: Competitive binding affinity to SNF1LK2 (unknown origin) at 10 uM in presence of ATP relative to control
Chain of Serine/threonine-protein kinase SIK2 (Homo sapiens) (Q9H0K1 whole entry, looked up): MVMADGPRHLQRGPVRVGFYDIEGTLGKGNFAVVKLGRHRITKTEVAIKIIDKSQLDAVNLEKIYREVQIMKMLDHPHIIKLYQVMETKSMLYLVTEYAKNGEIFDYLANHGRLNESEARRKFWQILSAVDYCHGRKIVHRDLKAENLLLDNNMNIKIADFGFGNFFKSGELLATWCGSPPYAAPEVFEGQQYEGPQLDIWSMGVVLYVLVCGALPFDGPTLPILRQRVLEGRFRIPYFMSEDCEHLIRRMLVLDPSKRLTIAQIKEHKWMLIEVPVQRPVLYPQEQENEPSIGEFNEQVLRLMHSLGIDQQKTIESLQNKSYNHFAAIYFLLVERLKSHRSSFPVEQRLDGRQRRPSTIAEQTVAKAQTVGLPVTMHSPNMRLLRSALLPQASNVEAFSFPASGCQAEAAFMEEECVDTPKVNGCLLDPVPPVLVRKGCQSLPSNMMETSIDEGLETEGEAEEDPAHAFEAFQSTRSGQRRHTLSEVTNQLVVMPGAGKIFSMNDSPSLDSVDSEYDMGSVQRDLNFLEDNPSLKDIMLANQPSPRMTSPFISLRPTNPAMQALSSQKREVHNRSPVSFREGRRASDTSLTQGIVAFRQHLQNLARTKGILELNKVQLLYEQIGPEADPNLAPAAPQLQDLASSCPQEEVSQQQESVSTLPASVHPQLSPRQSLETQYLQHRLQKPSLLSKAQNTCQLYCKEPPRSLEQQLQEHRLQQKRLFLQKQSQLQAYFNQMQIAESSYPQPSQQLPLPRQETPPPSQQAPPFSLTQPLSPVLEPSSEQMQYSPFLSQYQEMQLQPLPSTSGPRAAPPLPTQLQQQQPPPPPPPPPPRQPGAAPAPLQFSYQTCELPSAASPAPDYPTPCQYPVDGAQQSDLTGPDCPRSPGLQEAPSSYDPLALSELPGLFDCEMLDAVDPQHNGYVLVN

[8] = molecular target: T3, Serine/threonine-protein kinase 17A (Homo sapiens) (UniProt Q9UEE5); assay: Competitive binding affinity to STK17A (unknown origin) at 10 uM in presence of ATP relative to control
T3 sequence (whole entry): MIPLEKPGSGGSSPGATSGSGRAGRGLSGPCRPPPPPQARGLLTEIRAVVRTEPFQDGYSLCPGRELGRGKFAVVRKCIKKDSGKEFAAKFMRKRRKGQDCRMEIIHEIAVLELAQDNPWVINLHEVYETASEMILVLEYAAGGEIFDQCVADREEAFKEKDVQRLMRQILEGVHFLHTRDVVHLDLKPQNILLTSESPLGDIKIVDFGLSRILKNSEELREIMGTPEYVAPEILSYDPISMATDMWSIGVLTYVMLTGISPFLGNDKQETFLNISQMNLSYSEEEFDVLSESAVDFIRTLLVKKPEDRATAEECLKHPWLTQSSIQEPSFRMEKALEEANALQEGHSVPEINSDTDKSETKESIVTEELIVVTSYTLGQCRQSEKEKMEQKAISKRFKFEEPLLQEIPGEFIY

Chain of Serine/threonine-protein kinase N2 (Homo sapiens) (Q16513 whole entry, looked up): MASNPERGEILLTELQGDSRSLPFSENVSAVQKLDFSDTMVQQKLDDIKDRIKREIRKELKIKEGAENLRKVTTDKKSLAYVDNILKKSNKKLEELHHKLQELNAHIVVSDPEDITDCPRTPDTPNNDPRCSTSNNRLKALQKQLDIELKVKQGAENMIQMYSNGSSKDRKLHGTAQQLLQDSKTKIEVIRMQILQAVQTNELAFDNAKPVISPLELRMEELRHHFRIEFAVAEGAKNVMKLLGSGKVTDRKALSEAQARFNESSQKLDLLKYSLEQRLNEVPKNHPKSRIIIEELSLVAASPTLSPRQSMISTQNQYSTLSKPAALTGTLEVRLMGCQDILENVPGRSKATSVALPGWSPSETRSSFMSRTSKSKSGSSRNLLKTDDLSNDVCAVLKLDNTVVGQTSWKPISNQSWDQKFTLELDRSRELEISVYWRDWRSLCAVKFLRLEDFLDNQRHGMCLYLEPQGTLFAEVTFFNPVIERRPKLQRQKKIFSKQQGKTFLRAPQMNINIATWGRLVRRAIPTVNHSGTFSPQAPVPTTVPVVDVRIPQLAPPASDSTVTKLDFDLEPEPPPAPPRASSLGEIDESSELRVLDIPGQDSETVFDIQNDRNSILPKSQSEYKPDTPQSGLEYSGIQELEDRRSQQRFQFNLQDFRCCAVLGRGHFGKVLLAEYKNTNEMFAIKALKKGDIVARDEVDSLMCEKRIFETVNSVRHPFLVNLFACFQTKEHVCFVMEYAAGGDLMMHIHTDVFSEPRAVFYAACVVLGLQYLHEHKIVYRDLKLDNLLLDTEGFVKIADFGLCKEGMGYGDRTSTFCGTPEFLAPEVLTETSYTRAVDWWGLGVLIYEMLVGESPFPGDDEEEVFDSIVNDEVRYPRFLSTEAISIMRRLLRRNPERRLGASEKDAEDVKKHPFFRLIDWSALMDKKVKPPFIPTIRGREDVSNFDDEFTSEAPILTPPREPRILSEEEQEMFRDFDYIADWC

Row | inhibition [1] [%] | inhibition [2] [%] | inhibition [3] [%] | inhibition [4] [%] | inhibition [5] [%] | inhibition [6] [%] | inhibition [7] [%] | inhibition [8] [%] | Structure (SMILES)
1 | < 50 | < 50 | < 50 | 87 | < 50 | < 50 | < 50 | – | O[C@H]1CC[C@H](Nc2nccc(-n3ncc4ccccc43)n2)CC1
2 | < 50 | < 50 | < 50 | 64 | < 50 | < 50 | < 50 | – | O[C@H]1CC[C@H](Nc2nccc(-n3ccc4ccccc43)n2)CC1
3 | – | – | – | – | – | – | – | 100 | N[C@H]1CC[C@H](Nc2nccc(-n3nnc4ccccc43)n2)CC1
4 | – | – | – | – | – | – | – | 97 | O=C([C@H]1CC[C@H](Nc2nccc(-n3nnc4ccccc43)n2)CC1)N1CCOCC1
5 | 67 | 97 | < 50 | 82 | < 50 | < 50 | – | 100 | O[C@H]1CC[C@H](Nc2nccc(-c3n[nH]c4ccccc34)n2)CC1
6 | 69 | < 50 | < 50 | 67 | < 50 | < 50 | 73 | – | O[C@H]1CC[C@H](Nc2nccc(-n3nnc4ccccc43)n2)CC1

— ChEMBL document CHEMBL2424622, “Development of amino-pyrimidine inhibitors of c-Jun N-terminal kinase (JNK): kinase profiling guided optimization of a 1,2,3-benzotriazole lead” (Bioorg Med Chem Lett, 2013)
